Structures are written as SMILES. Values after ≈ are worked out from the molar mass of the structure shown. Where only a bound is given, the exact number is not on record here.

Usually IC50 stands for the midpoint of a concentration-inhibition curve. Usually EC50 stands for the concentration that produces a half-maximal response. Higher therefore signals lower potency in that assay.

In data set [1] the test system is H9 cells (Homo sapiens). As to the kind of experiment: Cytotoxicity against human H9 cells after 4 days.
Data set [2] is described as follows: Therapeutic index, ratio of IC50 for human H9 cells to EC50 for HIV1 3B. The data set is classed as cell-based. Particulars: for selectivity ratio: H9 cells (cytotoxicity IC50) and HIV-1 3B (antiviral EC50); call rule not given here. Summed up: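 TI calculated as IC50 (Coulter counts of mock-infected cells after 4 days) divided by EC50 (day-4 supernatant p24 ELISA of infected cells). Both were read from the same 4-day plates.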

In data set [3] the test system is Human immunodeficiency virus 1. As to the kind of experiment: Inhibition of HIV-1 replication in acutely infected human H9 cells after 4 days. Particulars: H9, 96 h.
Data set [4] relates to Human immunodeficiency virus 1. As to the kind of experiment: Antiviral activity against HIV1 in human H9 cells after 4 days. As to conditions: h9, 96 h.
[5] abbreviates: Homo sapiens, H9, 96 h, read-out: IC50.

Consider `CC1(C)CC[C@]2(C(=O)O)CC[C@]3(C)C(=CC[C@@H]4[C@@]5(C)CC[C@H](OC(=O)CC(C)(C)C(=O)O)C(C)(C)[C@@H]5CC[C@]43C)[C@@H]2C1`, for which, in data set [1] (setting [5]), the IC50 amounted to 11.2 µg/mL (≈ 19.2 µM). Besides, in data set [2], the selectivity ratio amounted to 22400.
For `CC(C)(CC(=O)O)CC(=O)O[C@H]1CC[C@]2(C)[C@H]3CC=C4[C@@H]5CC(C)(C)CC[C@]5(C(=O)O)CC[C@@]4(C)[C@]3(C)CC[C@H]2C1(C)C` the same measures were 14.2 µg/mL (≈ 23.7 µM) and 9.3.
As to `CC1(C)CC[C@]2(C(=O)O)CC[C@]3(C)C(=CC[C@@H]4[C@@]5(C)CC[C@H](OC(=O)CCCC(=O)O)C(C)(C)[C@@H]5CC[C@]43C)[C@@H]2C1`, the half-inhibitory concentration (IC50) in data set [1] (setting [5]) was 14.6 µg/mL (≈ 25.6 µM). The selectivity ratio in data set [2] came to 2.1.
As to `CC1(C)CC[C@]2(C(=O)O)CC[C@]3(C)C(=CC[C@@H]4[C@@]5(C)CC[C@H](OC(=O)CC6(CC(=O)O)CCCC6)C(C)(C)[C@@H]5CC[C@]43C)[C@@H]2C1`, in data set [1] (setting [5]), the 50% inhibitory concentration (IC50) amounted to 4.7 µg/mL (≈ 7.52 µM). Moreover, the selectivity ratio in data set [2] was found to be 3.9.
For `CC[C@@](C)(CC(=O)O)CC(=O)O[C@H]1CC[C@]2(C)[C@H]3CC=C4[C@@H]5CC(C)(C)CC[C@]5(C(=O)O)CC[C@@]4(C)[C@]3(C)CC[C@H]2C1(C)C`, in data set [1] (setting [5]), the IC50 worked out at 4.4 µg/mL (≈ 7.18 µM). In data set [3], this compound came in with an EC50 of 1.1 µg/mL (≈ 1.79 µM). Moreover, the selectivity ratio in data set [2] was 4.1.
For `C[C@@H]1CC[C@]2(C(=O)O)CC[C@]3(C)C(=CC[C@@H]4[C@@]5(C)[C@H](O)C(=O)[C@H](O)C(C)(C)[C@@H]5CC[C@]43C)[C@@H]2[C@]1(C)O`, the IC50 in data set [1] (setting [5]) came out at 40 µg/mL (≈ 79.6 µM). Further, the Activity result in data set [4] was “Not Active”.
For `C[C@@H]1CC[C@]2(C(=O)O)CC[C@]3(C)C(=CC[C@@H]4[C@@]5(C)CC(=O)[C@H](O)C(C)(C)[C@@H]5CC[C@]43C)[C@@H]2[C@]1(C)O`, the IC50 in data set [1] (setting [5]) stood at 40 µg/mL (≈ 82.2 µM). For the same compound, the EC50 in data set [3] came to 20 µg/mL (≈ 41.1 µM). Also, the selectivity ratio in data set [2] amounted to 2.
Regarding `CC1(C)CC[C@]2(C(=O)[O-])CC[C@]3(C)C(=CC[C@@H]4[C@@]5(C)CC[C@H](O)C(C)(C)[C@@H]5CC[C@]43C)[C@@H]2C1.[K+]`, the 50% inhibitory concentration (IC50) in data set [1] (setting [5]) was 34.3 µg/mL. Also, in data set [3], it took 0.5 µg/mL to reach a half-maximal effect (EC50). For the same compound, the “Ratio IC50/EC50” value in data set [2] (h9) came out at 68.6.
Turning to `CC1(C)CC[C@]2(C(=O)O)CC[C@]3(CO)C(=CC[C@@H]4[C@@]5(C)CC[C@H](O)C(C)(C)[C@@H]5CC[C@]43C)[C@@H]2C1`, the half-inhibitory concentration (IC50) in data set [1] (setting [5]) was found to be 25 µg/mL (≈ 52.9 µM). This compound also had an EC50 in data set [3] of 4.4 µg/mL (≈ 9.31 µM). Also, the selectivity ratio in data set [2] was 5.7.
As to `CC1(C)CC[C@]2(C(=O)O)CC[C@]3(C)C(=CC[C@@H]4[C@@]5(C)CC[C@H](OC(=O)COCC(=O)O)C(C)(C)[C@@H]5CC[C@]43C)[C@@H]2C1`, the IC50 in data set [1] (setting [5]) was determined as 22.1 µg/mL (≈ 38.6 µM). Moreover, in data set [4], the Activity result is listed as “Not Active”.
For `CC1(C)CC[C@]2(C(=O)O)CC[C@]3(C)C(=CC[C@@H]4[C@@]5(C)CC[C@H](OC(=O)C(C)(C)CC(=O)O)C(C)(C)[C@@H]5CC[C@]43C)[C@@H]2C1` the same measures were 9.7 µg/mL (≈ 16.6 µM) and “Not Active”.
Regarding `C[C@@H](CC(=O)O)CC(=O)O[C@H]1CC[C@]2(C)[C@H]3CC=C4[C@@H]5CC(C)(C)CC[C@]5(C(=O)O)CC[C@@]4(C)[C@]3(C)CC[C@H]2C1(C)C`, the half-maximal inhibitory concentration (IC50) in data set [1] (setting [5]) came out at 27.5 µg/mL (≈ 47 µM). Also, the midpoint of the response in data set [3], the EC50, lay at 8.3 µg/mL (≈ 14.2 µM). Also, the selectivity ratio in data set [2] turned out to be 3.3.
In the same order, the values of `C[C@@H]1CC[C@]2(C(=O)O)CC[C@]3(C)C(=CC[C@@H]4[C@@]5(C)[C@H](O)[C@@H](O)[C@@H](O)C(C)(C)[C@@H]5CC[C@]43C)[C@@H]2[C@]1(C)O` are over 100 µg/mL, 35 µg/mL (≈ 69.3 µM) and over 2.9.
For the compound `C[C@@H]1CC[C@]2(C(=O)O)CC[C@]3(C)C(=CC[C@@H]4[C@@]5(C)[C@H](O)[C@H](O)[C@H](O)C(C)(C)[C@@H]5CC[C@]43C)[C@@H]2[C@]1(C)O`, in data set [1] (setting [5]), the half-inhibitory concentration (IC50) is over 20 µg/mL. For the same compound, the Activity result in data set [4] is given as “Not Active”.
As to `CC1(C)CC[C@]2(C(=O)O)CC[C@]3(C)C(=CC[C@@H]4[C@@]5(C)C[C@@H](O)[C@H](O)[C@@](C)(CO)[C@@H]5CC[C@]43C)[C@@H]2C1` (stereo in doubt; 2) [ARJUNOLIC ACID], the half-inhibitory concentration (IC50) in data set [1] (h9) came out at 8 µg/mL (≈ 16.4 µM).
`CC1(C)CC[C@]2(C(=O)O)CC[C@]3(C)C(=CC[C@@H]4[C@@]5(C)C[C@@H](O)[C@H](O)[C@@](C)(CO)[C@@H]5CC[C@]43C)[C@@H]2C1` (stereo in doubt; 3) [ARJUNOLIC ACID] returned a half-maximal inhibitory concentration (IC50) in data set [1] (h9) of 36 µg/mL (≈ 73.7 µM). The compound also registered a 50% effective concentration (EC50) in data set [3] of 15 µg/mL (≈ 30.7 µM).
As to `C=C(C)[C@@H]1CC[C@]2(C(=O)O)CC[C@]3(C)[C@H](CC[C@@H]4[C@@]5(C)C[C@@H](O)[C@H](O)C(C)(C)[C@@H]5CC[C@]43C)[C@@H]12` [ALPHITOLIC ACID], the IC50 in data set [1] (setting [5]) worked out at 4 µg/mL (≈ 8.46 µM). The EC50 in data set [3] is 20 µg/mL (≈ 42.3 µM). The selectivity ratio in data set [2] was determined as 0.25.
Take `C[C@H]1[C@H](C)CC[C@]2(C(=O)O)CC[C@]3(C)C(=CC[C@@H]4[C@@]5(C)C[C@@H](O)[C@H](O)[C@@](C)(CO)[C@@H]5CC[C@]43C)[C@H]12` [ASIATIC ACID]: in data set [1] (setting [5]), the IC50 came out at 9 µg/mL (≈ 18.4 µM). Moreover, in data set [4], the Activity entry was “Not Active”.
Regarding `C[C@H]1[C@H](C)CC[C@]2(C(=O)O)CC[C@]3(C)C(=CC[C@@H]4[C@@]5(C)C[C@@H](O)[C@H](O)C(C)(C)[C@@H]5CC[C@]43C)[C@H]12` [COROSOLIC ACID], the IC50 in data set [1] (setting [5]) is 8 µg/mL (≈ 16.9 µM). This compound displayed an EC50 in data set [3] of 4 µg/mL (≈ 8.46 µM). Besides, in data set [2], the selectivity ratio came out at 2.
Turning to `C[C@@H]1CC[C@]2(C(=O)O)CC[C@]3(C)C(=CC[C@@H]4[C@@]5(C)C[C@@H](O)[C@@H](O)C(C)(C)[C@@H]5CC[C@]43C)[C@@H]2[C@]1(C)O` [EUSCAPHIC ACID], the half-maximal inhibitory concentration (IC50) in data set [1] (setting [5]) was 37.5 µg/mL (≈ 76.7 µM). The Activity result in data set [4] was “Not Active”.
As for `CC1(C)CC[C@]2(C(=O)O)CC[C@]3(C)C(=CC[C@@H]4[C@@]5(C)CC[C@H](OC(=O)CCC(=O)O)C(C)(C)[C@@H]5CC[C@]43C)[C@@H]2C1` [OLEANOLIC ACID 3-O-SUCCINATE], the IC50 in data set [1] (setting [5]) is 6.5 µg/mL (≈ 11.7 µM). Moreover, the EC50 in data set [3] worked out at 6.1 µg/mL (≈ 11 µM). Moreover, in data set [2], the selectivity ratio came out at 1.1.
With `CC1(C)CC[C@]2(C(=O)O)CC[C@]3(C)C(=CC[C@@H]4[C@@]5(C)CC[C@H](O)C(C)(C)[C@@H]5CC[C@]43C)[C@@H]2C1` [OLEANOLIC_ACID], in data set [1] (setting [5]), the IC50 was 21.8 µg/mL (≈ 47.7 µM).
As to `CC1(C)CC[C@]2(C(=O)O)CC[C@]3(C)C(=CC[C@@H]4[C@@]5(C)CCC(=O)C(C)(C)[C@@H]5CC[C@]43C)[C@@H]2C1` [OLEANONIC ACID], the half-inhibitory concentration (IC50) in data set [1] (setting [5]) came out at 0.8 µg/mL (≈ 1.76 µM). Moreover, in data set [3], the EC50 amounted to 0.11 µg/mL (≈ 0.242 µM). The selectivity ratio in data set [2] came out at 7.3.
Turning to `C[C@@H]1CC[C@]2(C(=O)O)CC[C@]3(C)C(=CC[C@@H]4[C@@]5(C)CC[C@H](O)C(C)(C)[C@@H]5CC[C@]43C)[C@@H]2[C@]1(C)O` [POMOLIC ACID], in data set [1] (setting [5]), the IC50 turned out to be 23.3 µg/mL (≈ 49.3 µM). The EC50 in data set [3] was 1.4 µg/mL (≈ 2.96 µM). Further, in data set [2], the selectivity ratio is 16.6.
Regarding `C[C@@H]1CC[C@]2(C(=O)O)CC[C@]3(C)C(=CC[C@@H]4[C@@]5(C)C[C@@H](O)[C@H](O)C(C)(C)[C@@H]5CC[C@]43C)[C@@H]2[C@]1(C)O` [TOMENTIC ACID], the half-inhibitory concentration (IC50) in data set [1] (setting [5]) stood at 15 µg/mL (≈ 30.7 µM). In data set [4], the Activity entry is “Not Active”.
For the compound `C[C@H]1[C@H](C)CC[C@]2(C(=O)O)CC[C@]3(C)C(=CC[C@@H]4[C@@]5(C)CC[C@H](O)C(C)(C)[C@@H]5CC[C@]43C)[C@H]12` [URSOLIC ACID], the 50% inhibitory concentration (IC50) in data set [1] (setting [5]) stood at 6.5 µg/mL (≈ 14.2 µM). The concentration giving a half-maximal response (EC50) in data set [3] was determined as 2 µg/mL (≈ 4.38 µM). Further, in data set [2], the selectivity ratio turned out to be 3.3.

The values are drawn from ChEMBL document CHEMBL1150942, “Anti-AIDS agents. 30. Anti-HIV activity of oleanolic acid, pomolic acid, and structurally related triterpenoids” (J Nat Prod, 1998).
